Results as given in ChEMBL document CHEMBL4014336 (J Med Chem, 2017).

Columns and labels:
Mus musculus [1] = assay: In vivo inhibition of 11beta-HSD1 in po dosed non-fasting diet-induced obese mouse assessed as decrease in corticosterone excursion in plasma pretreated for 60 mins followed by DHC administration measured up to 120 mins by enzyme immunosorbent assay; assay type: functional
Summary of the method: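 Nonfasting diet-induced obese male mice, groups of n = 6 matched for body weight; tail bleed at −60 min, then oral vehicle (0.5% Methocel, 0.1% Tween 80 in water) or drug. At 60 min, bleed and oral DHC 10 mg/kg. Bleeds at 30, 60 and 120 min post-DHC. Plasma corticosterone measured by enzyme immunosorbent assay; drug levels in terminal bleed.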

[2] = Metabolic stability in human liver microsomes assessed as UGT-mediated glucuronidation of compound by measuring half life in presence of UDPGA; assay type: ADME
Summary of the method: (§1)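 Liver microsomal glucuronidation incubations in the presence of UDPGA; parent half-life determined.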

[3] = Metabolic stability in mouse liver microsomes assessed as UGT-mediated glucuronidation of compound by measuring half life in presence of UDPGA; assay type: ADME; summary of the method: as §1
Liver = assay: Metabolic stability in mouse liver microsomes assessed as parent compound remaining after 10 mins; assay type: ADME, microsome; conditions: microsomes, 10 min
Summary of the method: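 Parent compound remaining after a 10 min incubation with human, mouse or rat liver microsomes.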

[4] = biological target: 11-beta-hydroxysteroid dehydrogenase type 2 (Rattus norvegicus, UniProt P50233); assay: Inhibition of rat 11beta-HSD2
Rattus norvegicus [5] = assay: Toxicity in rat assessed as hypokalemia at 300 mg/kg for 2 weeks; assay type: organism-based; conditions: in vivo, 336 h
Summary of the method: (§2)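 Exploratory rat toxicology study lasting 2 weeks, with 300 mg/kg as the highest dose given. The study assessed hypokalemia, plasma volume expansion, hypertension and renal toxicity.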

Rattus norvegicus [6] = assay: Toxicity in rat assessed as hypertension at 300 mg/kg for 2 weeks; assay type: organism-based; conditions: in vivo, 336 h; summary of the method: as §2
Cytochrome P450 2C9 = Cytochrome P450 2C9 (Homo sapiens, UniProt P11712); assay: Inhibition of CYP2C9 (unknown origin); assay type: ADME
Cytochrome P450 2C19 = Cytochrome P450 2C19 (Homo sapiens, UniProt P33261); assay: Inhibition of CYP2C19 (unknown origin); assay type: ADME
Cytochrome P450 2D6 = Cytochrome P450 2D6 (Homo sapiens, UniProt P10635); assay: Inhibition of CYP2D6 (unknown origin); assay type: ADME
Cytochrome P450 2E1 = Cytochrome P450 2E1 (Homo sapiens, UniProt P05181); assay: Inhibition of CYP2E1 (unknown origin); assay type: ADME
HepG2 = assay: Cytotoxicity against human HepG2 cells at 80 uM; assay type: cell-based; conditions: hepg2, 80 µM
Summary of the method: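 HepG2 cells exposed at 80 μM; cytotoxicity assessed.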

hERG = hERG (Homo sapiens, UniProt Q12809); assay: Inhibition of human ERG at 30 uM by patch clamp assay relative to control
Summary of the method: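 hERG channel, patch clamp; percent inhibition at 30 μM.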

[7] = Permeability from apical to basolateral side in human Caco2 cells; assay type: ADME, cell-based; conditions: Caco-2, read-out: permeability
[8] = Apparent elimination half life in mouse at 5 mg/kg, iv; assay type: ADME, organism-based; conditions: in vivo, read-out: betat1/2(app) (converted)
Rattus norvegicus [9] = assay: Volume of distribution at steady state in rat at […], iv; assay type: ADME, organism-based; conditions: in vivo
Rattus norvegicus [10] = assay: Apparent elimination half life in rat at […], iv; assay type: ADME, organism-based; conditions: in vivo
[11] = MRT in dog at 1 mg/kg, iv; assay type: ADME, organism-based, Canis lupus familiaris; conditions: in vivo
[12] = Oral bioavailability in dog at 2 mg/kg; assay type: ADME, organism-based, Canis lupus familiaris; conditions: in vivo
[13] = Volume of distribution at steady state in cynomolgus monkey at 1 mg/kg, iv; assay type: ADME, organism-based, Macaca fascicularis; conditions: in vivo, read-out: Vdss
[14] = Oral bioavailability in cynomolgus monkey at 3 mg/kg; assay type: ADME, organism-based, Macaca fascicularis; conditions: in vivo
[15] = Protein binding in human plasma; assay type: ADME, cell-free; conditions: read-out: PPB (converted)
[16] = Protein binding in dog plasma; assay type: ADME, cell-free, Canis lupus familiaris; conditions: read-out: PPB (converted)
Mus musculus [17] = assay: In vivo inhibition of 11beta-HSD1 in po dosed non-fasting diet-induced obese mouse assessed as plasma concentration required to show decrease in corticosterone excursion pretreated for 60 mins followed by DHC administration measured up to 120 mins by enzyme immunosorbent assay; assay type: functional, organism-based
Summary of the method: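 Nonfasting diet-induced obese male mice, groups of n = 6 matched for body weight. Tail bleed at −60 min, then oral dosing with vehicle (0.5% Methocel, 0.1% Tween 80 in water) or drug. DHC 10 mg/kg given orally 60 min later. Bleeds at 30, 60 and 120 min after DHC. Plasma corticosterone measured by enzyme immunosorbent assay. Drug levels measured in terminal bleed samples.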

Cynomolgus monkey = assay: In vivo inhibition of 11beta-HSD1 in non-fasting diet-induced obese cynomolgus monkey assessed as plasma concentration required to show decrease in corticosterone excursion pretreated via oral gavage for 30 mins followed by DHC administration measured up to 60 mins by enzyme immunosorbent assay; assay type: functional, organism-based; conditions: Macaca fascicularis
Summary of the method: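 Cynomolgus monkeys given test compound at a predetermined time before the experiment, chosen from its pharmacokinetics. Substrate DHC (rodent substrate, used in place of cortisone) given afterwards. Blood sampled at various times. Design otherwise similar to the mouse DHC challenge.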

Plasma = assay: Drug metabolism in rat plasma assessed as ketone A formation at […], iv; assay type: ADME, organism-based; conditions: in vivo
in vivo = conditions: mouse, liver / plasma, iv, 5 mg/kg

Sequence of hERG (Q12809 whole entry): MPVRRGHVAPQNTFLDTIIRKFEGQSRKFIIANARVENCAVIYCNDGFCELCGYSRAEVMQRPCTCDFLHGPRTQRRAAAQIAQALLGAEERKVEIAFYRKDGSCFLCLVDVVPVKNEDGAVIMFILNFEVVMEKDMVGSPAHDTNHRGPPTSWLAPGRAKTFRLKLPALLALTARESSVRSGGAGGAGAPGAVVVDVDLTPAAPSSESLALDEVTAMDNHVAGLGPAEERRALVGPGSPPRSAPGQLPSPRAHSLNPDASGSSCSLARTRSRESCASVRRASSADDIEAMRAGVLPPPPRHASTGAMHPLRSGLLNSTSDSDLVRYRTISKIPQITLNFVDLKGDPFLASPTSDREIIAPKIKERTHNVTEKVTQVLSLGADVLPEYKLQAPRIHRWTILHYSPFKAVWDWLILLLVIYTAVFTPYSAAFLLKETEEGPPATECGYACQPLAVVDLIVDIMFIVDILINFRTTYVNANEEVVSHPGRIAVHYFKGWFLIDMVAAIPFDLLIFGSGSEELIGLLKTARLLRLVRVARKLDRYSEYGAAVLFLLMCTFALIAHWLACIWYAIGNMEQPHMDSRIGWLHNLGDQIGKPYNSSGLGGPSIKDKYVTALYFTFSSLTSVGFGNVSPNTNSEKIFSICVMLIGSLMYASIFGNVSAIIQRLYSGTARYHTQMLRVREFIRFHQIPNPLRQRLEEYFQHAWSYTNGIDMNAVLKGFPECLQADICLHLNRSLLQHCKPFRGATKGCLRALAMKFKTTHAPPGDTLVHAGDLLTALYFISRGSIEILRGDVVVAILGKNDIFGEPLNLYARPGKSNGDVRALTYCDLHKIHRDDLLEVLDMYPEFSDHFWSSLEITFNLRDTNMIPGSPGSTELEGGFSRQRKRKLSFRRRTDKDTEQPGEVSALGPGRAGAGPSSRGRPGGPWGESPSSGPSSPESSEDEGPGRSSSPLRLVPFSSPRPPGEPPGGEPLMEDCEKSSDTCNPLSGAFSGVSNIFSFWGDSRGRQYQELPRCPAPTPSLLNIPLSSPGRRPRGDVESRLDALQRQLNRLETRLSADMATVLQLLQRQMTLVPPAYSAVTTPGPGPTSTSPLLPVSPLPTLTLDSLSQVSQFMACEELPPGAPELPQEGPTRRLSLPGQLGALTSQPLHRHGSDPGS
Sequence of Cytochrome P450 2C19 (P33261 whole entry): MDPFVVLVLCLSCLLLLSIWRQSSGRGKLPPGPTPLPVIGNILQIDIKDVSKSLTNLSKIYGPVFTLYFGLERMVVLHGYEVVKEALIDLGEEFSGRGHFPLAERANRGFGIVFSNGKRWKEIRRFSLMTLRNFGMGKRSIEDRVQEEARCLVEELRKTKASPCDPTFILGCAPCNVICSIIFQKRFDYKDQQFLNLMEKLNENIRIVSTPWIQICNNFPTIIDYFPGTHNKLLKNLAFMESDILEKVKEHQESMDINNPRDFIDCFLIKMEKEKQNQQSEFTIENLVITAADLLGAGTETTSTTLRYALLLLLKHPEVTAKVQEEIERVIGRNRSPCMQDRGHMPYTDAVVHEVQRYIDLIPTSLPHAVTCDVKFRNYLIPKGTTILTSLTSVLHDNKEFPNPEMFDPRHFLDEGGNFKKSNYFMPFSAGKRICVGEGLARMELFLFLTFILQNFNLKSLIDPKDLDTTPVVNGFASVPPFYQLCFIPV
Sequence of Cytochrome P450 2E1 (P05181 whole entry): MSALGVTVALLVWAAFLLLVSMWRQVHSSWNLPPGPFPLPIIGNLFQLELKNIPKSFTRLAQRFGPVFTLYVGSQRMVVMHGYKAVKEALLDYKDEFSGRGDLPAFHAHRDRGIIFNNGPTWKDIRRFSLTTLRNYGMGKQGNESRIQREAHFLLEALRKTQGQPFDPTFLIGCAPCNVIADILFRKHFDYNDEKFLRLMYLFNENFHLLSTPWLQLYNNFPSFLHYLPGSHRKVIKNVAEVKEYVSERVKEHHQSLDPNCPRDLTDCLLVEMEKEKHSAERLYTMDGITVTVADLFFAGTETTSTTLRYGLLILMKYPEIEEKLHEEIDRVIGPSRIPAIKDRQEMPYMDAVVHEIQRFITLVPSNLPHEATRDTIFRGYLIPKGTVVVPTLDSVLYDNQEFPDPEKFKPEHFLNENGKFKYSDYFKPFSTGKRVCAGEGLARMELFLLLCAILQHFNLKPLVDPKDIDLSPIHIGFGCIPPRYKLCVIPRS
Sequence of Cytochrome P450 2D6 (P10635 whole entry): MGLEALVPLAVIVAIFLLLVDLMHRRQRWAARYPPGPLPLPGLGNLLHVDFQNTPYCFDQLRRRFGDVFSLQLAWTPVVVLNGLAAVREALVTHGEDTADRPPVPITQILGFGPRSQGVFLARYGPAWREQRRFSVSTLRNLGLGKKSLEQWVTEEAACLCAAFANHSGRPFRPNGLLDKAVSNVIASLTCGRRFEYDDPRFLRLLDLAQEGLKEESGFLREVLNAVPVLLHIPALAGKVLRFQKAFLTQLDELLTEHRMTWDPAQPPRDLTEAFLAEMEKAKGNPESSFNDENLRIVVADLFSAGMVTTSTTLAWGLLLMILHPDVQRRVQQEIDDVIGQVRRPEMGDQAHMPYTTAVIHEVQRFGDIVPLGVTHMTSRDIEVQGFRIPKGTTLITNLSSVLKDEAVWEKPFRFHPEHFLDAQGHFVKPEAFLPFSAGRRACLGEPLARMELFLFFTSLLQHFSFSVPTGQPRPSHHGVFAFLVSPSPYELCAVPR
Sequence of Cytochrome P450 2C9 (P11712 whole entry): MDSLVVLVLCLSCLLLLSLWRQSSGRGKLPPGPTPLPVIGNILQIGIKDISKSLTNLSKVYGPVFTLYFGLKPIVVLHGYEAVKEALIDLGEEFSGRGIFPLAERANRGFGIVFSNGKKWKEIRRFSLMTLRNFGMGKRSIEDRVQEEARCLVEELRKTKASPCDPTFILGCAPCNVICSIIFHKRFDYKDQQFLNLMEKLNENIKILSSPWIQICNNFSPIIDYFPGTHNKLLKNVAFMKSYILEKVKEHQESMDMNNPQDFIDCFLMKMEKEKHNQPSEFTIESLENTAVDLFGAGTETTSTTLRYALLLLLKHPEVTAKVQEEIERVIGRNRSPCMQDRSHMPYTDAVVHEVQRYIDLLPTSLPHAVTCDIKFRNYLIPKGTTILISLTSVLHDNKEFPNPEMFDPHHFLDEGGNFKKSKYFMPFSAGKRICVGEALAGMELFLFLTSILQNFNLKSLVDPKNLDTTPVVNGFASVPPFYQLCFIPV
Sequence of 11-beta-hydroxysteroid dehydrogenase type 2 (P50233 whole entry): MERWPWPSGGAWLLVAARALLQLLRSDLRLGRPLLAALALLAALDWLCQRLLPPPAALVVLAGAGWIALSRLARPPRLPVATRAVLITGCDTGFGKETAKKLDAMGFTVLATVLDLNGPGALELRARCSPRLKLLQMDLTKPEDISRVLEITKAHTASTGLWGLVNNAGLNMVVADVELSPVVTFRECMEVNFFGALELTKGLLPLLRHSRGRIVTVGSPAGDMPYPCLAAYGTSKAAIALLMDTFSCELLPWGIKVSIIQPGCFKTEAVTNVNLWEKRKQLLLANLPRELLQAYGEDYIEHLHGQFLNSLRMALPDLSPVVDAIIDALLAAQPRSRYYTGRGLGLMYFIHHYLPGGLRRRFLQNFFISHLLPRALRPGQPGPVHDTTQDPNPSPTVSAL

`O=C(CC1(c2ccccc2)C2CC3CC1CC(C2)C3O)N1CC(O)C1` (stereo in doubt; form 2) showed an ED50 (Mus musculus [1]) of 8.6 mg/kg, a half-life [2] of over 3.33 h and a half-life [3] of over 3.33 h. For the same molecule, the Stability (Liver) was 80%, the IC50 [4] was 3.5 µM and the Activity (Rattus norvegicus [5]) was “Non-Toxic”. The Activity (Rattus norvegicus [6]) was “Non-Toxic”, the IC50 (Cytochrome P450 2C9) was over 40 µM and the IC50 (Cytochrome P450 2C19) was over 40 µM. For the same molecule, the IC50 (Cytochrome P450 2D6) was over 40 µM, the IC50 (Cytochrome P450 2E1) was over 40 µM and the Activity (HepG2) was “Non-Toxic”. The inhibition at 30 µM (hERG) was 10%, the Papp A→B [7] was 10.5 ×10⁻⁶ cm/s and the half-life [8] was 2 h. It also gave a Vdss (Rattus norvegicus [9]) of 0.5 L/kg, a betat1/2(app) (Rattus norvegicus [10]) of 3 h and an MRT [11] of 3.5 h. It also gave a bioavailability [12] of 72%, a Vd [13] of 4.2 L/kg and a bioavailability [14] of 57%. It also gave a fraction unbound [15] of 0.46, a fraction unbound [16] of 0.43 and an EC50 (Mus musculus [17]) of 0.85 µM. The EC50 (Cynomolgus monkey) was 0.075 µM, the Drug metabolism (Plasma) was “Metabolite_Detected” and the Kp (in vivo) was 1 to 56.
